{"source": "paper PMC5694347", "about": "(Clinical cancer research : an official journal of the …, 2015)", "key": {"[1]": {"system": "patients with relapsed and/or refractory lymphoma or MM", "test": "Phase I dose escalation: MTD and DLT determination", "format": "in vivo"}, "[2]": {"test": "Plasma pharmacokinetics, cycle 1", "details": "human, in vivo"}, "[3]": {"system": "NQO1", "test": "Whole blood reverse-transcriptase-PCR of NRF-2-regulated genes", "format": "in vivo, human", "details": "approximate", "procedure,_shortened": "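Whole blood was collected in PAXgene tubes at screening, at baseline and during cycle 1. Schedule A: day 1 at 4 and 8 h, day 2 pre-dose, day 5. Schedule B: days 1 and 11 at 4, 8 and 23 h, pre-dose days 4 and 11, day 15. Eight genes were assayed by RT-PCR, with ΔCt against four housekeeping genes (18S, B2M, RPLP0, UBC). Percent change = (2^−(post ΔCt − baseline ΔCt) − 1) × 100. Undetermined Ct was set to 40.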"}, "[4]": {"system": "NRF-2", "test": "Skin punch biopsy immunohistochemistry, NRF-2", "format": "in vivo, human", "details": "19 patients, schedule A 25–147 mg/m^2, after second dose of cycle 1", "procedure,_shortened": "(§1)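 IV infusion over 1 h. 2 mm skin punch biopsies were taken at screening and 3–6 h after the cycle 1 dose on day 2 (schedule A) or day 4 (schedule B). On 5 µm sections, CC1 antigen retrieval ran 20 min. Primary antibody was applied 1 h at room temperature, then alkaline phosphatase secondary 32 min, developed with NBT/BCIP. Slides were counterstained and imaged at 20x. Signal was percent stained area of the basal epithelial region.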"}, "[5]": {"system": "CDT-1", "test": "Skin punch biopsy immunohistochemistry, CDT-1", "format": "in vivo, human", "details": "3–6 hours after second dose of cycle 1", "procedure,_shortened": "as §1"}, "[6]": {"system": "pevonedistat–NEDD8 adduct", "test": "Bone marrow aspirate immunohistochemistry for pevonedistat–NEDD8 adduct", "format": "in vivo, human", "details": "one patient treated at 25 mg/m^2, pre-dose and post-dose sample", "procedure,_shortened": "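Patients with marrow involvement received IV pevonedistat over 1 h. Marrow aspirates were taken at screening and 2–6 h after the cycle 1 dose on day 2 (schedule A) or day 4 (schedule B). Aspirates were clotted, formalin-fixed and paraffin-embedded. Adduct-specific antibody was applied 1 h at 37°C, then biotinylated goat anti-rabbit secondary 32 min at room temperature, with DAB detection. Slides were counterstained and whole-slide imaged at 20x.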"}}, "note": "Marks after values point to notes of the source that are not given here.", "data": [{"smiles": "NS(=O)(=O)OC[C@@H]1C[C@@H](n2ccc3c(N[C@H]4CCc5ccccc54)ncnc32)C[C@@H]1O", "note": "[pevonedistat]", "values": [{"measurement": "DLTs at 261 mg/m^2", "setting": "[1]; in vivo", "result": "no DLTs were observed"}, {"measurement": "Maximum tolerated dose (MTD)", "setting": "[1]; schedule A: IV days 1, 2, 8, 9 of 21-day cycles", "result": 110, "unit": "mg/m^2"}, {"measurement": "Dose proportionality of mean Cmax and AUC0–24hr", "setting": "[2]", "result": "approximate dose-proportional increases"}, {"measurement": "Cmax", "setting": "[2]; 110 mg/m2", "result": "1683 (28) ng/mL"}, {"measurement": "Tmax", "setting": "[2]; 110 mg/m2", "result": 1.08, "unit": "h"}, {"measurement": "Cmax", "setting": "[2]; 110 mg/m2, Cmax", "result": 1.5, "unit": "µg/mL"}, {"measurement": "Tmax", "setting": "[2]; 110 mg/m2, Tmax", "result": 1.02, "unit": "h"}, {"measurement": "AUC0-τ", "setting": "[2]; 196 mg/m2", "result": "12,367 (13) ^c nghr/mL"}, {"measurement": "Cmax", "setting": "[2]; 196 mg/m2", "result": "3751 (53) ng/mL"}, {"measurement": "Mean plasma elimination half-life", "setting": "[2]; 196 mg/m2", "result": 8.5, "unit": "h"}, {"measurement": "Tmax", "setting": "[2]; 196 mg/m2", "result": "1.02 (0.9– 1.1) hr"}, {"measurement": "clearance", "setting": "[2]; 196 mg/m2", "result": 472, "unit": "mL/min"}, {"measurement": "Cmax", "setting": "[2]; 196 mg/m2, Cmax", "result": 4.57, "unit": "µg/mL"}, {"measurement": "half-life", "setting": "[2]; 196 mg/m2, Mean plasma elimination half-life", "result": "~8.5", "unit": "h"}, {"measurement": "half-life", "setting": "[2]; 196 mg/m2, Plasma elimination half-life, range", "result": "7.7 to 9.1", "unit": "h"}, {"measurement": "Tmax", "setting": "[2]; 196 mg/m2, Tmax", "result": 1.1, "unit": "h"}, {"measurement": "half-life", "setting": "[2]; 196 mg/m2, t½ (terminal disposition half-life)", "result": 8.5, "unit": "h"}, {"measurement": "NQO1 expression in whole blood, maximal change from baseline", "setting": "[3]; doses of 25–83 mg/m^2, cycle 1 day 1", "result": "250% to 400%"}, {"measurement": "NQO1 expression in whole blood, maximal change from baseline", "setting": "[3]; doses of 110–261 mg/m^2, cycle 1 day 1", "result": "700% to 800%"}, {"measurement": "NRF-2 expression in skin, median increase vs baseline", "setting": "[4]", "result": 39.4, "unit": "fold"}, {"measurement": "NRF-2 expression in skin, range of increase vs baseline", "setting": "[4]", "result": "0–1483 fold"}, {"measurement": "CDT-1 expression level in skin biopsies vs baseline", "setting": "[5]", "result": "increases"}, {"measurement": "Pevonedistat–NEDD8 adduct in bone marrow aspirate", "setting": "[6]", "result": "not detected"}]}]}
